Test results published in article PMC8095719 (Science translational medicine, 2020).
Where two headings read alike, the source gives them in different places. One block for each compound: values may come before it.

Key:
Fmr1^−/y mice [1] = assay: audiogenic seizure; assay type: in vivo, mouse; settings: for AGS incidence, chronic dosing: 30 mg/kg ip daily for five days
Outline: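 Male Fmr1−/y mice were housed on static racks to avoid auditory desensitisation. Doses were 30 mg/kg ip in 10% DMSO/45% PEG 400/45% saline. Acute: one injection 1–2 h before alarm exposure in a separate room. Chronic: four daily injections plus a fifth 1–2 h before testing. The mGluR5 antagonist comparator was given as three doses every 48 h. Incidence was compared by two-tailed Fisher's exact test.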

GSK3α [2] = settings: read-out: biochemical IC50 against GSK3α; reported values; cited from earlier work
[3] = system: mouse hippocampal slices (CA1 fEPSP); assay: mGluR-dependent LTD; assay type: cell-based; settings: DHPG 100 μM, 5 min
GSK3β [4] = settings: cited from earlier work; for IC50: read-out: biochemical IC50 against GSK3β, reported values
[5] = plasma, CSF and brain pharmacokinetics in C57BL/6 mice; assay type: in vivo, mouse; settings: 30 mg/kg ip; for brain entry after in vivo dosing: confirmed by hippocampal APP phosphorylation and LTD
Outline: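 Male C57BL/6 mice received a single 30 mg/kg ip dose. Blood was taken into K2-EDTA from three mice per time point, and plasma was stored below −70°C. CSF and brain were sampled at 0.08, 0.5, 1, 2, 4, 8 and 24 h. Brains were rinsed in PBS pH 7.4 and homogenised in ice-cold PBS to three times brain weight before analysis.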

mouse hippocampal slices = assay: metabolic labeling of protein synthesis in hippocampal slices; assay type: cell-based
Outline: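 Hippocampal slices (500 μm) came from male P28–P32 Fmr1−/y and WT littermates and were kept in oxygenated aCSF at 32.5°C. Compound was applied at 10 μM. Slices were labelled with [35S]Met/Cys for 30 min, then proteins were TCA-precipitated and counted by scintillation. Counts per minute per μg protein were normalised to the labelling aCSF and expressed as percent WT. Analysis was two-way ANOVA for genotype × treatment.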

[6] = system: mouse hippocampal slices (CA1 fEPSP); assay: NMDAR-dependent LTD and synaptic transmission in hippocampal slices; assay type: cell-based; settings: for NMDAR-dependent LTD, acute application: wild-type hippocampal slices, 10 μM, LFS 900 pulses at 3 Hz
[7] = system: layer 5 of the visual cortex slices; assay: evoked and spontaneous spiking in visual cortex slices; assay type: cell-based, mouse; settings: 10 μM
Outline: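 Visual cortex slices (350 μm) came from P16–P21 male WT and Fmr1−/y mice, cut in ice-cold sucrose solution. Recovery was 30 min at 32°C, then 2.5 h at room temperature in modified aCSF. White matter was stimulated with 0.2 ms pulses every 30 s at 35–80 μA, with extracellular recording in layer 5. Recording ran 30 min in vehicle (60 trials), then 30 min with 10 μM compound from 50 mM DMSO stock. Analysis was two-way repeated-measures ANOVA with Bonferroni post hoc.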

[8] = system: T668 of amyloid precursor protein (APP); assay: Western blot of APP phosphorylation in dorsal hippocampus after in vivo dosing; set-up: species or system mouse; settings: Fmr1^−/y mice, five days
GSK3β [9] = settings: cited from earlier work; for EC50: read-out: cellular EC50 against GSK3β, HEK293 cells
[10] = system: CRMP2 phosphorylation (p-CRMP2); assay: Western blot of CRMP2 phosphorylation in SH-SY5Y cultured cells; assay type: cell-based; settings: 10 μM
GSK3α [11] = settings: read-out: cellular EC50 against GSK3α; HEK293 cells; cited from earlier work
β-catenin = assay: Western blot of β-catenin in SH-SY5Y cultured cells; assay type: cell-based; settings: 10 μM, 24 hours
Fmr1^−/y mice [12] = settings: 30 mg/kg ip chronic, over 48 hours
wild-type mice = assay: MK-801–induced hyperlocomotion; assay type: in vivo, mouse; settings: MK-801 0.3 mg/kg
[13] = system: mouse hippocampal slices (CA1 fEPSP); settings: previous studies; cited from earlier work
Fmr1^−/y mice [14] = settings: cited from earlier work
T514 of CRMP2 = assay: Western blot of CRMP2 phosphorylation in dorsal hippocampus after in vivo dosing; set-up: species or system mouse; settings: Fmr1^−/y mice, five days dosing
Fmr1^−/y mice [15] = settings: chronic dietary treatment; cited from earlier work
GSK3 = settings: lithium treatment in patients with bipolar disorder; cited from earlier work
[16] = Fmr1^−/y hippocampal slices, 10 μM
[17] = Fmr1^−/y visual cortical slices
[18] = wild-type visual cortical slices
[19] = Fmr1^−/y mice, 30 mg/kg ip, 1 hour before stimulus

Structure (SMILES): Cc1nc(C#Cc2ccnc(Cl)c2)c(C)n1-c1ccc(OC(F)(F)F)cc1 [CTEP, 2-chloro-4-((2,5-dimethyl-1-(4-(trifluoromethoxy)phenyl)-1H-imidazol-4-yl)ethynyl) pyridine, reference compound]
- AGS incidence, acute dosing (Fmr1^−/y mice [1]; Fmr1^−/y mice, 2 mg/kg ip): significantly reduced the incidence of AGS
- AGS protection after chronic dosing (Fmr1^−/y mice [1]; Fmr1^−/y mice, three consecutive doses over 5 days, 2 mg/kg ip): protection was completely lost

- time of peak brain concentration after injection [5]: 60 min
- brain entry after in vivo dosing [5]: successfully entered the brain
Structure (SMILES): CC(C)(C)CC1=C2C(=NC3=C(C(=O)CC(C)(C)C3)[C@@]2(C)c2ccccc2)NN1 [BRD3731, (S)-4,7,7-trimethyl-3-neopentyl-4-phenyl-1,2,4,6,7,8-hexahydro-5H-pyrazolo[3,4-b]quinolin-5-one]
- IC50 (GSK3α [2]): 0.215 µM
- mGluR-dependent LTD ([3]; Fmr1^−/y hippocampal slices): but not BRD3731, blocked induction of LTD
- mGluR-dependent LTD ([3]; wild-type hippocampal slices): but not BRD3731, blocked induction of LTD
- selectivity for GSK3β (GSK3β [4]; purified enzymes): about 10 fold
- IC50 (GSK3β [4]): 0.015 µM
- basal protein synthesis (mouse hippocampal slices; [16]): had no effect
- NMDAR-dependent LTD ex vivo after chronic dosing in vivo ([6]; 30 mg/kg ip daily for five days, slices 1 hour after last injection): inhibited NMDAR-dependent LTD
- NMDAR-dependent LTD, acute application [6]: strongly inhibited LTD
- number of evoked action potentials [7, 17]: did not alter activity
- number of spontaneous action potentials [7, 17]: does not reduce spontaneous hyperactivity
- number of evoked action potentials [7, 18]: did not alter activity
- APP phosphorylation (T668) in dorsal hippocampus ([8]; 30 mg/kg ip QD): reduced APP phosphorylation
- EC50 (GSK3β [9]): 3.3 µM
- AGS incidence, chronic dosing (Fmr1^−/y mice [1]; Fmr1^−/y mice): has no effect on AGS incidence
- AGS incidence, acute dosing (Fmr1^−/y mice [1]; [19]): no significant reduction in seizure activity
- AGS incidence, acute dosing (Fmr1^−/y mice [1]; wild-type mice, 30 mg/kg ip): did not affect seizure incidence
- CRMP2 phosphorylation (p-CRMP2) [10]: decrease of CRMP2 phosphorylation
- EC50 (GSK3α [11]): > 20 µM
- effect on β-catenin (β-catenin): no effect on β-catenin

- brain entry after in vivo dosing [5]: successfully entered the brain
Structure (SMILES): CC[C@]1(c2ccccc2)C2=CNNC2=NC2=C1C(=O)CC(C)(C)C2 [BRD0705, (S)-4-ethyl-7,7-dimethyl-4-phenyl-1,2,4,6,7,8-hexahydro-5H-pyrazolo[3,4-b]quinolin-5-one]
- mGluR-dependent LTD ([3]; Fmr1^−/y hippocampal slices): blocked induction of LTD
- mGluR-dependent LTD ([3]; wild-type hippocampal slices): blocked induction of LTD
- basal protein synthesis (mouse hippocampal slices; [16]): reduced elevated protein synthesis
- CDPPB (mGluR5)-stimulated protein synthesis (mouse hippocampal slices; wild-type hippocampal slices, 10 μM, CDPPB 10 μM): blocked the elevation in protein synthesis
- basal protein synthesis (mouse hippocampal slices; wild-type mice): no effect on basal protein synthesis
- NMDAR-dependent LTD, acute application [6]: blocked low-frequency stimulation–induced LTD
- synaptic transmission ([6]; wild-type mice): no effect
- inhibitory avoidance memory acquisition and extinction (Fmr1^−/y mice [12]): exhibited normal memory acquisition and extinction
- number of evoked action potentials [7, 17]: significantly reduced the number of action potentials
- number of spontaneous action potentials [7, 17]: significantly reduced the number of spontaneous action potentials
- number of evoked action potentials [7, 18]: had no effect on WT visual cortical slices
- APP phosphorylation (T668) in dorsal hippocampus ([8]; 30 mg/kg ip QD): reduced APP phosphorylation
- AGS incidence, chronic dosing (Fmr1^−/y mice [1]; Fmr1^−/y mice): no apparent loss of efficacy
- AGS incidence, acute dosing (Fmr1^−/y mice [1]; [19]): significant reduction in seizure incidence
- AGS incidence, acute dosing (Fmr1^−/y mice [1]; wild-type mice, 30 mg/kg ip): had no effect on seizure incidence
- CRMP2 phosphorylation (p-CRMP2) [10]: decrease of CRMP2 phosphorylation
- effect of pretreatment on MK-801–induced hyperlocomotion (wild-type mice; 30 mg/kg ip): had no effect on the behavioral response to MK-801
- effect on β-catenin (β-catenin): no effect on β-catenin

Structure (SMILES): O=C1Cc2c([nH]c3ccc(Br)cc23)-c2ccccc2N1 [kenpaullone]
- NMDAR-dependent LTD [13]: reliably inhibit LTD

Structure (SMILES): O=C1NC(=O)C(c2ccccc2[N+](=O)[O-])=C1Nc1ccc(O)c(Cl)c1 [SB415286]
- NMDAR-dependent LTD [13]: reliably inhibit LTD

Structure (SMILES): CC1(C)CC(=O)C2=C(C1)N=C1NNC(C3CC3)=C1[C@]2(C)c1ccccc1 [BRD0320, (S)-3-cyclopropyl-4,7,7-trimethyl-4-phenyl-1,2,4,6,7,8-hexahydro-5H-pyrazolo[3,4-b]quinolin-5-one]
- AGS incidence, acute dosing (Fmr1^−/y mice [1]; [19]): ameliorates AGS incidence
- effect on β-catenin (β-catenin): increase in β-catenin

Structure (SMILES): Cc1nc(C#Cc2cccnc2)cs1 [MTEP, 3-[(2-methyl-1,3-thiazol-4-yl)ethynyl]-pyridine, reference compound]
- effect of pretreatment on MK-801–induced hyperlocomotion (wild-type mice; 10 mg/kg ip): potentiated MK-801–induced hyperlocomotion

Structure (SMILES): Cc1c[nH]c(-c2cnc(NCCNc3ccc(C#N)cn3)nc2-c2ccc(Cl)cc2Cl)n1 [CHIR99021]
- NMDAR-dependent LTD [13]: reliably inhibit LTD

Structure (SMILES): Cc1cccc(C#Cc2ccccc2)n1 [MPEP]
- suppression of AGS after chronic dosing (tolerance) (Fmr1^−/y mice [14]): greatly reduced after chronic dosing

Structure (SMILES): N#Cc1cccc(C(=O)Nc2cc(-c3ccccc3)nn2-c2ccccc2)c1 [CDPPB, 3-cyano-N-(1,3-diphenyl-1H-pyrazol-5-yl) benzamide, reference compound]
- protein synthesis on mGluR5 stimulation (mouse hippocampal slices; wild-type hippocampal slices, 10 μM, versus vehicle): significantly increased protein synthesis

Structure (SMILES): [Cl-].[Li+] [lithium, lithium chloride]
- phosphorylation of T514 of CRMP2 in hippocampus in vivo (T514 of CRMP2): not changed
- AGS protection (Fmr1^−/y mice [14]): protect Fmr1^−/y mice from AGS
- AGS, daily injections over 5 days (Fmr1^−/y mice [14]): effectively reduce AGS
- rates of cerebral protein synthesis (Fmr1^−/y mice [15]): reduces elevated rates of cerebral protein synthesis
- APP phosphorylation (T668) in dorsal hippocampus ([8]; 60 mg/kg ip twice daily): reduced APP phosphorylation
- NMDAR-dependent LTD [13]: reliably inhibit LTD
- inhibition of total GSK3 protein (GSK3): < 75%
